Assay results published in ChEMBL document CHEMBL1143151, “Design, synthesis and antimalarial activity of benzene and isoquinoline sulfonamide derivatives” (2008).
Converted amounts (≈) assume the structure as drawn.

system: Plasmodium falciparum; experiment: Antimalarial activity against Plasmodium falciparum NF54 after 36-40 hrs; assay type: functional
Summary of the method: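 P. falciparum NF-54 kept in RPMI-1640 with 25 mM Hepes, 1% D-glucose, 0.23% sodium bicarbonate, 10% heat-inactivated human serum; D-sorbitol (5%) synchronized to ring stage. ~1% ring parasitaemia, 3% haematocrit; compound […] µg/mL, duplicate wells, 37 °C candle jar, 36–40 h. Giemsa smears scored microscopically; MIC = concentration blocking full maturation to schizonts. Pyrimethamine reference.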

Row | MIC | Compound
1 | 10 mg/L (≈ 35.2 µM) | Cc1ccc(S(=O)(=O)N2CCN(CCO)CC2)cc1
2 | 10 mg/L (≈ 30.4 µM) | O=[N+]([O-])c1ccc(S(=O)(=O)NCCCN2CCOCC2)cc1
3 | 10 mg/L (≈ 26.6 µM) | CN(CC(O)CNCc1ccco1)S(=O)(=O)c1cccc2cnccc12 (centres undefined)
4 | 2 mg/L (≈ 4.4 µM) | CN(CC(O)CNCc1ccc(Cl)c(Cl)c1)S(=O)(=O)c1cccc2cnccc12 (centres undefined)
5 | 10 mg/L (≈ 23.3 µM) | COc1ccc(CCNCC(O)CN(C)S(=O)(=O)c2cccc3cnccc23)cc1 (centres undefined)
6 | 10 mg/L (≈ 35 µM) | CN1CCN(S(=O)(=O)c2ccc([N+](=O)[O-])cc2)CC1
7 | 10 mg/L (≈ 27.7 µM) | O=[N+]([O-])c1ccc(S(=O)(=O)N2CCN(Cc3ccccc3)CC2)cc1
8 | 50 mg/L (≈ 156 µM) | O=S(=O)(c1cccc2cnccc12)N1CCN(CCO)CC1
9 | 10 mg/L (≈ 31.1 µM) | COc1ccc(CCNS(=O)(=O)c2ccccc2)cc1OC
10 | 10 mg/L (≈ 21.8 µM) | COc1ccc(CCNCC(O)CN(C)S(=O)(=O)c2cccc3cnccc23)cc1OC (centres undefined)
11 | 10 mg/L (≈ 40.2 µM) | CCc1nc(N)nc(N)c1-c1ccc(Cl)cc1 [PYRIMETHAMINE]
12 | 10 mg/L (≈ 28.7 µM) | O=[N+]([O-])c1ccc(S(=O)(=O)N2CCN(c3ccccn3)CC2)cc1
13 | 10 mg/L (≈ 35.8 µM) | Cc1ccc(S(=O)(=O)NCCCn2ccnc2)cc1
14 | 10 mg/L (≈ 39.3 µM) | Cc1ccc(S(=O)(=O)N2CCN(C)CC2)cc1
15 | 10 mg/L (≈ 31.7 µM) | O=[N+]([O-])c1ccc(S(=O)(=O)N2CCN(CCO)CC2)cc1
16 | 10 mg/L (≈ 35.2 µM) | O=S(=O)(NCCCN1CCOCC1)c1ccccc1
17 | 10 mg/L (≈ 33.5 µM) | Cc1ccc(S(=O)(=O)NCCCN2CCOCC2)cc1

Row | MIC | Compound
18 | 10 mg/L (≈ 27.3 µM) | COc1ccc(CCNS(=O)(=O)c2ccc([N+](=O)[O-])cc2)cc1OC
19 | 2 mg/L (≈ 4.4 µM) | CN(CC(O)CNCc1ccc(Cl)cc1Cl)S(=O)(=O)c1cccc2cnccc12 (centres undefined)
20 | 10 mg/L (≈ 26.2 µM) | O=[N+]([O-])c1ccc(S(=O)(=O)N2CCN(c3cccc(Cl)c3)CC2)cc1
21 | 10 mg/L (≈ 31.2 µM) | NCCN1CCN(S(=O)(=O)c2cccc3cnccc23)CC1
22 | 10 mg/L (≈ 25.9 µM) | CN(CC(O)CNCc1ccccc1)S(=O)(=O)c1cccc2cnccc12 (centres undefined)
23 | 50 mg/L (≈ 120 µM) | CN(CC(O)CNCCc1ccc(O)cc1)S(=O)(=O)c1cccc2cnccc12 (centres undefined)
24 | 10 mg/L (≈ 23.8 µM) | CN(CC(O)CNCc1ccccc1Cl)S(=O)(=O)c1cccc2cnccc12 (centres undefined)
25 | 10 mg/L (≈ 30.3 µM) | Cc1ccc(S(=O)(=O)N2CCN(Cc3ccccc3)CC2)cc1
26 | 10 mg/L (≈ 37 µM) | O=S(=O)(c1ccccc1)N1CCN(CCO)CC1
27 | 10 mg/L (≈ 41.6 µM) | CN1CCN(S(=O)(=O)c2ccccc2)CC1
28 | 50 mg/L (≈ 124 µM) | CN(CC(O)CNCCCn1ccnc1)S(=O)(=O)c1cccc2cnccc12 (centres undefined)
29 | 10 mg/L (≈ 22.8 µM) | CN(CC(O)CNCCc1c[nH]c2ccccc12)S(=O)(=O)c1cccc2cnccc12 (centres undefined)
30 | 10 mg/L (≈ 23.8 µM) | CN(CC(O)CNCc1ccc(Cl)cc1)S(=O)(=O)c1cccc2cnccc12 (centres undefined)
31 | 10 mg/L (≈ 28.5 µM) | Cc1ccc(S(=O)(=O)N2CCN(c3ccc(Cl)cc3)CC2)cc1
32 | 10 mg/L (≈ 29.7 µM) | O=S(=O)(c1ccccc1)N1CCN(c2ccc(Cl)cc2)CC1
33 | 10 mg/L (≈ 29.8 µM) | COc1ccc(CCNS(=O)(=O)c2ccc(C)cc2)cc1OC
34 | 10 mg/L (≈ 33 µM) | O=S(=O)(c1ccccc1)N1CCN(c2ccccn2)CC1
